# Screening results deposited in PubChem by Sanford-Burnham Center for Chemical Genomics.
# A selection: hits, their analogues and other compounds. The true share with any hit is near 2%.
# DNMT1 inh – inhibitors of human DNMT1; 0.83% of 360,000 active; DNMT1 molecular beacon, Hinp1I cleavage, fluorescence; inhibition (reported as % activation of signal), % at 10 µM; P26358; AID 588458; in the data active = inhibition above about 50%
# STEP block – blocks human striatal-enriched tyrosine phosphatase; P54829; recombinant STEP, OMFP fluorogenic substrate, fluorescence; inhibition, % at 20 µM; 0.25% of 360,000 active; AID 588621;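 active = inhibition at 20 µM, scaled per plate between control wells, above about 37%, limit read from the data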;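 also: 0% = DMSO with enzyme and substrate and 100% = substrate only without enzyme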
# Target sequence (P54829 whole entry, looked up): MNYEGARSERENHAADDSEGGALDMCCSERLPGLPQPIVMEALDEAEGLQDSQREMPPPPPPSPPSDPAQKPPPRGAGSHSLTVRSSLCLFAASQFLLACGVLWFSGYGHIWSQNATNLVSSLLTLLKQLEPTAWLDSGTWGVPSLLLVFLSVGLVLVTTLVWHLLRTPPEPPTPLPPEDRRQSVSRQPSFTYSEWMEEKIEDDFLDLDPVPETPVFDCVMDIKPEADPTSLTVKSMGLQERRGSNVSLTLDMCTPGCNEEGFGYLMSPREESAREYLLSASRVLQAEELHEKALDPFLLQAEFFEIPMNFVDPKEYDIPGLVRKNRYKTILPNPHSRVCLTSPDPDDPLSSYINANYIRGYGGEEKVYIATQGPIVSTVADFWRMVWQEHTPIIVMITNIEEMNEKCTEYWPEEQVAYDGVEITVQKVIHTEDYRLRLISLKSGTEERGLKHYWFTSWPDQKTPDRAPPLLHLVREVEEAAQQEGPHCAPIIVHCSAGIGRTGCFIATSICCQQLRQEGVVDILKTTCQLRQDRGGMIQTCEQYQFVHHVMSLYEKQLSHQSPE
#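 material = STEP tyrosine phosphatase | reagent = fluorogenic phosphatase substrate OMFP at 25 µM final | doses = single compound dose of 20 µM, 1% DMSO final | schedule = 20 min reaction, room temperature, in the dark | measured by = fluorescence, 480/540 nm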
# LMPTP block – blocks human LMPTP phosphatase | P24666 | recombinant LMPTP-A, OMFP fluorogenic substrate, fluorescence intensity | inhibition, % at 20 µM | 0.22% of 360,000 active | AID 651560;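 active = compounds that cut the enzyme signal by at least half of the control window in the single-dose screen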;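 also: plate controls were DMSO wells with enzyme plus substrate for no effect and substrate without enzyme for full effect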
#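 test system = LMPTP-A | amount = 0.625 nM LMPTP-A final | reagent = fluorogenic phosphatase substrate OMFP at 400 µM final | incubation = 50 min at room temperature | benchmarks = no-enzyme low control, uninhibited high control | medium = Bis-Tris pH 6.0, DTT, detergent | signal = fluorescence intensity of OMFP turnover product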
# Scp-1 inhibitor – blocks human Scp-1 phosphatase activity. Q9GZU7. Recombinant Scp1, phosphopeptide, malachite green phosphate absorbance. inhibition, % at 20 µM. 0.88% of 340,000 active. AID 493091;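 active = inhibition above about 50% at 20 µM, limit read from the data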;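 also: plate controls were DMSO wells with enzyme for no effect and wells lacking enzyme for full effect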
# Target sequence (Q9GZU7 76-261 limits assumed): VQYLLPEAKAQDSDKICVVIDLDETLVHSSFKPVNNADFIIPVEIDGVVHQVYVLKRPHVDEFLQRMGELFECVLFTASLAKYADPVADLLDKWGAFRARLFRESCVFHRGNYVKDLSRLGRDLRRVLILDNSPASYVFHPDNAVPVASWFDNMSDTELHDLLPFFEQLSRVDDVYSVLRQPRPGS
#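 Material – SCP-1 phosphatase catalytic domain, residues 76-261 · Buffer or medium – Acidic Tris acetate buffer with magnesium and detergent · Also added – Phospho 17-mer peptide substrate · Compound – single 20 µM dose, 1% DMSO · Times – 45 min room-temperature reaction, 5 min colour, 30 min stabiliser · Technique – Phosphate-binding colour reagent, absorbance read at 630 nm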
# Rpn11 block – Rpn11 (human) deubiquitinase inhibition; AID 588493; 0.59% of 360,000 active; human 26S proteasome, Ub4-pepOG fluorescence polarization; 20S core pre-blocked with epoxomicin; inhibition, % at 20 µM;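 active = inhibition at 20 µM, scaled to each plate's controls, above about 33%, limit read from the data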
# Scp-1 conf – Scp-1 (human) inhibition, single-dose confirmed; shares compounds with Scp-1 inhibitor; AID 540281; recombinant SCP-1 catalytic domain, phosphate release, malachite green absorbance; 61% of 2,500 active; inhibition, % at 20 µM;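 also: plate controls were DMSO with enzyme for no effect and buffer wells lacking enzyme for full effect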
# MG interference – colorimetric interference in Scp-1 counter-screen; shares compounds with Scp-1 inhibitor; apparent inhibition (interference), % at 20 µM; AID 540313; Colorimetric interference counterscreen, malachite green absorbance 630 nm; 2,500 tested, under 10 active;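 also: compounds added after enzyme reaction finished so only phosphate colour detection is probed; plate controls were DMSO wells with completed Scp-1 reaction for no effect and substrate wells lacking enzyme for full effect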
# Scp-1 Tm shift – binds human Scp-1, shifting its melting temperature; shares compounds with Scp-1 inhibitor; Recombinant SCP1, Sypro Orange thermal shift Tm; thermal shift relative to vanadate control, % at 40 µM; 25% of 1,500 active; AID 540329;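 active = substances whose mean melting-temperature shift, as a percentage of the reference inhibitor's shift, reaches about 5.3%, limit read from the data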;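 also: 0% = Tm of DMSO wells and 100% = Tm with sodium orthovanadate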
# Numbers without * were called inactive; x = not tested or not shown.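 The calls were made as follows, unless noted: active = inhibition of at least 30% at 20 µM; inactive = the rest.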
SMILES,DNMT1 inh,STEP block,LMPTP block,Scp-1 inhibitor,Rpn11 block,Scp-1 conf,MG interference,Scp-1 Tm shift
O=C(O)C1CSC(c2ccncc2)N1 (stereo unspecified),1.1,-3.3,-3.8,3.6,-5.9,x,x,x
N#Cc1ccccc1OCC(=O)OCCCOC(=O)COc1ccccc1C#N,0.8,-0.3,1.3,96.4*,0.8,-12.3,-15.6,x
O=C(O)C1CCCCC1C(=O)Nc1cccc(Br)c1 (stereo unspecified),102.6*,98.3*,60.7*,84.2*,39.5,63.2*,-14.5,-25.2
CC(C)c1ccc2oc(-c3ccc(NC(=O)c4ncn[nH]4)cc3)nc2c1,36.6,13.4,3.1,91.5*,9.2,52.8*,-6.5,-14.1
Cc1ccc(NC(=O)CN2C(=O)CSc3ccc(S(=O)(=O)N4CCCCC4)cc32)cc1,-3.5,-2.0,1.9,56.0*,0.6,56.5*,-12.6,46.9*
Nc1cc2c(cc1[N+](=O)[O-])OCCOCCOCCO2,5.9,-0.3,-0.1,3.6,0.6,x,x,x
Cc1nc(CSc2nsc(/C=C/N(C)C)c2C#N)cs1,-10.9,-1.4,1.5,-1.2,x,x,x,x
O=C(NCCN1CCNC1=O)C1CCC(=O)N(Cc2cccc(C(F)(F)F)c2)C1 (stereo unspecified),-0.5,-2.4,-1.6,-1.1,2.8,-19.4,-16.2,x
COc1cccc(S(=O)(=O)N(C)C[C@H]2OCc3cnnn3CCCC(=O)N([C@@H](C)CO)C[C@@H]2C)c1,4.7,3.2,-2.5,x,-4.5,x,x,x
O=c1[nH][nH]c2c1[C@@H](c1ccc(F)cc1)O[C@H](CCOCc1ccccc1)C2,x,x,4.1,x,x,x,x,x
O=C(NCC1CCOCC1)C1CCC(=O)N(Cc2cccc(C(F)(F)F)c2)C1 (stereo unspecified),0.7,0.4,-0.9,-8.6,1.6,x,x,x
COC(=O)C(C)N1C(=O)S/C(=C/c2cc(C)n(-c3ccccn3)c2C)C1=O (stereo unspecified),-5.0,-3.4,-0.7,-5.9,3.5,x,x,x
NC(=O)CN1CCN(Cc2ccc3c(c2)OCO3)CC1,2.7,-3.3,-2.7,-3.9,-0.7,x,x,x
CC(=O)Nc1ccc(N=Cc2c(O)c(C(=O)Nc3ccccc3)cc3ccccc23)cc1,x,x,x,-8.1,x,x,x,x
COc1ccccc1CNC(=O)c1cc(-c2cc(F)ccc2OC(C)C)n[nH]1,-4.2,1.4,0.9,x,0.6,x,x,x
CC(/C=C/c1ccccc1F)=N\NC(=O)c1ccc(Cl)cc1,1.2,-1.5,-0.1,52.3*,-1.0,-14.2,-14.0,x
COc1ccc(/C=N/NC(=O)c2ccc(O)cc2O)cc1CSc1ccccn1,41.2,-3.1,5.1,56.8*,-15.9,63.9*,1.7,4.8
Cc1c(C(=O)O)sc2nc3n(c(=O)c12)CCC3,23.1,7.1,0.5,63.5*,-5.2,54.7*,-5.2,2.8
C=CCn1c(Cc2cccs2)nnc1SCC(=O)NCc1ccco1,9.0,-0.9,5.9,53.0*,-5.3,47.2*,-22.7,1.6
CCOc1nc(Nc2ccc(OC)cc2)nc(OCC)n1,3.1,12.5,-0.4,66.9*,-31.7,29.9,-17.3,x
CCOC(=O)C1=C(C)N=c2s/c(=C\c3ccc(C(=O)O)cc3)c(=O)n2C1c1ccc(OC)cc1OC (stereo unspecified),-2.1,5.5,0.7,73.1*,5.9,72.0*,-6.5,6.9*
Cc1ccc(-n2[nH]c(C)c(/C=N/Nc3ccc([N+](=O)[O-])cc3[N+](=O)[O-])c2=O)cc1C,-48.6,70.3*,39.1,95.5*,2.7,67.5*,-21.1,10.7*
C[N+]1(CC2COC3(CCCCC3)O2)CCCCC1 (stereo unspecified),3.0,-1.3,0.6,107.9*,-3.3,74.9*,-20.8,-15.8
O=c1[nH]c2cnn(-c3ccccc3)c2c(=O)n1O,-0.8,1.4,-0.9,-7.6,-3.0,x,x,x
C(=C\c1ccccc1)/CN1CCN(Cc2nc(Cc3ccccc3)no2)CC1,10.2,-1.5,-0.9,53.2*,-2.6,-5.6,-3.8,x
SMILES,DNMT1 inh,STEP block,LMPTP block,Scp-1 inhibitor,Rpn11 block,Scp-1 conf,MG interference,Scp-1 Tm shift
CN(C)/C=C1\C(=O)N(c2ccc([N+](=O)[O-])cc2)N=C1c1ccccc1,-7.4,2.1,-1.0,1.1,-2.6,x,x,x
COc1cc(C(=O)COC(=O)c2ccncc2)cc(OC)c1OC,-2.4,-3.2,-0.4,-5.0,9.0,x,x,x
COc1ccccc1OCc1nnc(SCC(=O)NCc2ccco2)n1Cc1ccco1,42.9,8.2,2.7,94.6*,-2.5,87.7*,2.8,1.6
COc1ccc2cc(C(=O)Nc3ccc(S(N)(=O)=O)cc3)sc(=O)c2c1OC,1.2,10.5,6.3,72.5*,0.7,38.1*,-21.6,-4.0
C=CCn1c(COc2ccccc2F)nnc1SCC(=O)NC(=O)NCc1ccco1,41.5,-0.9,6.2,91.5*,-20.2,65.4*,1.7,-7.0
CCn1c(SCC(=O)N/N=C/C(C)=C\c2ccco2)nnc1-c1ccccc1,1.1,1.0,3.5,76.3*,-2.7,60.4*,-18.0,-1.7
C[C@@H]1CN([C@H](C)CO)C(=O)CCCn2cc(nn2)CO[C@H]1CN(C)C(=O)Nc1ccccc1C(F)(F)F,3.1,1.0,-0.6,x,-3.2,x,x,x
CC(=O)Nc1cc(-c2cccc(C(=O)N(C)C)c2)cn2c(-c3cccc(C(F)(F)F)c3)cnc12,1.6,-4.4,0.7,x,5.3,x,x,x
CC(C)CN(CC(C)C)S(=O)(=O)c1cc([N+](=O)[O-])ccc1N1CCCCCC1,2.6,5.2,4.5,51.6*,-0.3,-8.7,-12.3,x
O=C(N=C1SC2CS(=O)(=O)CC2N1c1ccc(F)cc1F)C1CC1 (stereo unspecified),-0.5,0.8,-0.9,-1.7,-9.8,x,x,x
COc1ccc2nc(SCC(=O)NN)cc(C)c2c1,-14.6,3.0,0.5,86.9*,0.8,-8.4,-11.2,x
Fc1cccc2sc(Nc3nc4cc5c(cc4s3)OCO5)nc12,-25.3,-1.1,1.8,-0.2,14.3,x,x,x
COc1ccc(NC(C)=[N+](C)CCNS(=O)(=O)c2ccc(Cl)cc2)cc1,3.3,-4.3,-1.5,95.7*,-1.0,92.7*,-3.8,-21.0
CC1=NN2C(=N)/C(=C\c3cc(C)n(Cc4ccccc4)c3C)C(=O)N=C2S1,1.9,-1.1,-0.4,-0.7,-0.3,x,x,x
